Rows were chosen to be rich in hits. Some 4% of all compounds tested hit in one or more screens of this group.
hERG protect: shields human hERG channel from block by proarrhythmic agents | AID 1511 | CHO-hERG, FluxOR thallium flux, dofetilide IC70 present | hit rate 0.51% among 310,000 | activation (rescue from dofetilide block), less the hit threshold, % at 10 µM | Q12809;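 active = activation above the mean of controls blocked by dofetilide plus 5 SD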;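 also: thallium influx through hERG after potassium depolarization seen as dye fluorescence rise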
PHOSPHO1 inh: blocks human PHOSPHO1 phosphatase activity. inhibition, % at 13.3 µM. hit rate 1.1% among 290,000. Q8TCT1. recombinant PHOSPHO1, absorbance phosphatase assay; in the data active = inhibition above about 60%
KCNK9 inh: human KCNK9 channel inhibition; Q9NPC2; hit rate 1.2% among 310,000; HEK293 KCNK9, FluxOR thallium flux fluorescence; hits give low values; B-score at 10 µM;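 active = ratio B-score over 3 SD below the library mean, with starting fluorescence within 5 SD of its mean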;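 also: negative B-score means less thallium flux so channel inhibition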
KCNQ1 act: human KCNQ1 channel potentiation or activation. P51787. CHO-K1 KCNQ1, thallium flux FluxOR fluorescence; hits give high values. B-score at 10 µM. hit rate 0.35% among 310,000;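 active = fluorescence ratio B-score, a plate-corrected score, at least three library SD, with initial intensity B-score within 5 SD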
Target sequence (P51787 whole entry, looked up): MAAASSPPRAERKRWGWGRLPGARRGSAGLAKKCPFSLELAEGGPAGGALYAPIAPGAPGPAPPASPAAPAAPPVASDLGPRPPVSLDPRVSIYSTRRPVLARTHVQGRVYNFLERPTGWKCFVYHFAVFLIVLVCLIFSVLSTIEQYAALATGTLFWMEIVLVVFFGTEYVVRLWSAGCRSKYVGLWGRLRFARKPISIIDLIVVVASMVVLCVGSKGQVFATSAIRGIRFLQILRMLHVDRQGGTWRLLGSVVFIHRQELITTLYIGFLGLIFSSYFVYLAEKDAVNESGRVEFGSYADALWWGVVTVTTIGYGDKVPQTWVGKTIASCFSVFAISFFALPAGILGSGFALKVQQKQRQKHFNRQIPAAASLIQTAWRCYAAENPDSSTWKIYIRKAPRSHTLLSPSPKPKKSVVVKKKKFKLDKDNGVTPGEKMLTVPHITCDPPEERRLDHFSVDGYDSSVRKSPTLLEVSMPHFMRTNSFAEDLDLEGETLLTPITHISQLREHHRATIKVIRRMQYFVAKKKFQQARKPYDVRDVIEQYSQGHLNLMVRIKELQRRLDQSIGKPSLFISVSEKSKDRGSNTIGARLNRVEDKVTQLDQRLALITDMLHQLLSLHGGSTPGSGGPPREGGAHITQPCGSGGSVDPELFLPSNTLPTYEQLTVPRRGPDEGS
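Schedule – 37 °C overnight plating, 90-min dark dye load, 20-min compound pretreatment · System – stable KCNQ1 CHO-K1 line · Probe or stimulus – thallium- and potassium-containing depolarizing buffer · Measured by – kinetic FluxOR fluorescence, 10 s baseline plus 110 s post-stimulus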
KCNQ1 inh: inhibitors of human KCNQ1 potassium channel; hit rate 1.3% among 310,000; CHO-K1 KCNQ1, FluxOR thallium flux fluorescence; hits give high values; P51787; AID 2642; B-score at 10 µM;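 active = compounds whose thallium flux B-score, printed positive for inhibition, exceeds three library SD while starting fluorescence stays within three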;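 also: channel opened by potassium depolarization with thallium stimulus after 20 min compound exposure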
KCNK3 block: human KCNK3 channel inhibition, primary screen; hit rate 0.84% among 340,000; B-score at 10 µM; CHO-KCNK3 thallium flux, FluxOR fluorescence; hits give low values;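 active = B-score under library mean minus 4 SD, starting fluorescence ratio at most library mean plus 5 SD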;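 also: more negative B-score means stronger inhibition of thallium flux through KCNK3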
KCNQ1 block val: reconfirmed blocker of the human KCNQ1 potassium channel; shares compounds with KCNQ1 inh; KCNQ1 cell line, FluxOR thallium flux fluorescence; inhibition, % at 10 µM; hit rate 93% among 1,600; AID 588353;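 active = primary screen active, with duplicate mean exceeding buffer control mean plus 3 SD of buffer wells, cut at about 28% in these data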;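 also: 0% = buffer control ratio and 100% = XE991 inhibitor control ratio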
CHO KCNQ1 ctr: KCNQ1 inhibitor counter-screen hit in parental CHO cells; shares compounds with KCNQ1 inh; parental CHO-K1, FluxOR thallium flux fluorescence ratio; hits give low values; zero means no signal rise above baseline; fluorescence ratio (Tl flux) at 10 µM; hit rate 21% among 1,600;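 active = mean of duplicate thallium-flux fluorescence ratios in parental host cells more than 5 SD below the buffer control mean, cut at about 0.38 in these data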;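 also: ratio is peak minus minimum fluorescence divided by baseline fluorescence; actives read low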
KCNQ1 ephys val: confirmation of human KCNQ1 potassium channel inhibitors by electrophysiology. shares compounds with KCNQ1 inh. KCNQ1-CHO cells, automated patch clamp current. calls only at 10 µM. hit rate 20% among 490. AID 624120;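 active = KCNQ1 current drop exceeding 3 SD of negative control wells, seen in both duplicate runs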;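 also: steady state current during a 2 s step from -80 to +40 mV; negative values mean current inhibition and positive values mean potentiation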
KCNQ2 spec: KCNQ1 inhibitor that also blocks rat KCNQ2 channel | KCNQ2 cells, FluxOR thallium flux fluorescence | inhibition, % at 10 µM | shares compounds with KCNQ1 inh | hit rate 71% among 1,600 | AID 651746;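 active = mean percent inhibition of the KCNQ2 thallium signal more than 5 SD above the buffer-only control wells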;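 also: KCNQ2 expressed in CHO cells; 0% = buffer control wells and 100% = XE-991 inhibitor control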
KCNQ1-KCNE1 inh: human KCNQ1/KCNE1 inhibition in KCNQ1 specificity screen; shares compounds with KCNQ1 inh; KCNQ1/KCNE1 cells, FluxOR thallium flux fluorescence; inhibition, % at 10 µM; hit rate 77% among 1,600; AID 652147;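 active = mean percent inhibition of duplicate wells above the buffer-only control mean plus 3 SD of those controls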;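 also: 0% = buffer only wells and 100% = XE-991 inhibitor control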
An asterisk follows results filed as active.

`COC(=O)c1ccc(CNC(=O)c2sccc2-c2ccccc2)cc1` gave hERG protect -12, PHOSPHO1 inh 25, KCNK9 inh inactive, KCNQ1 act inactive, KCNQ1 inh inactive and KCNK3 block inactive.
`O=C(Nc1ccc(OC(F)(F)F)cc1)Oc1ccccc1N1CCOCC1` gave hERG protect -8, PHOSPHO1 inh 33, KCNK9 inh inactive, KCNQ1 act inactive, KCNQ1 inh 6*, KCNK3 block inactive, KCNQ1 block val 50*, CHO KCNQ1 ctr 0.5, KCNQ2 spec 70%* and KCNQ1-KCNE1 inh 39%*.
Screening N#Cc1c(-c2cccs2)nc(SCc2ccc(Cl)cc2)[nH]c1=O returned hERG protect -12, PHOSPHO1 inh 0, KCNK9 inh inactive, KCNQ1 act inactive, KCNQ1 inh 8*, KCNK3 block inactive, KCNQ1 block val 0, CHO KCNQ1 ctr 0.56, KCNQ2 spec inactive and KCNQ1-KCNE1 inh inactive.
Screening CCc1cc(Br)ccc1NC(=S)NCCc1ccccc1 returned hERG protect -9, PHOSPHO1 inh 23, KCNK9 inh inactive, KCNQ1 act inactive, KCNQ1 inh 6*, KCNK3 block inactive, KCNQ1 block val 65*, CHO KCNQ1 ctr 0.51, KCNQ2 spec 59%* and KCNQ1-KCNE1 inh 70%*.
Screening CCOC(=O)C1CCN(S(=O)(=O)c2ccc3[nH]c4c(c3c2)CCCC4)CC1 returned hERG protect -10, PHOSPHO1 inh 22, KCNK9 inh inactive, KCNQ1 act inactive, KCNQ1 inh 6*, KCNK3 block inactive, KCNQ1 block val 102*, CHO KCNQ1 ctr 0.5, KCNQ1 ephys val active, KCNQ2 spec 67%* and KCNQ1-KCNE1 inh 102%*.
`Cc1ccc(S(=O)(=O)N(C)CC(=O)O/N=C(\N)c2cccc([N+](=O)[O-])c2)cc1` gave hERG protect -12, PHOSPHO1 inh 24, KCNK9 inh inactive, KCNQ1 act inactive, KCNQ1 inh inactive and KCNK3 block inactive.
Screening CCCc1c(C(=O)N/N=C(\C)c2ccc(O)cc2)nnn1-c1nonc1N returned hERG protect -6, PHOSPHO1 inh 18, KCNK9 inh inactive, KCNQ1 act inactive, KCNQ1 inh inactive and KCNK3 block inactive.
For CSc1ncc(C(C)=O)c(C)n1 the results were hERG protect -8, PHOSPHO1 inh 22, KCNK9 inh inactive, KCNQ1 act inactive, KCNQ1 inh inactive and KCNK3 block inactive.
CC[C@H](C)NC(=O)CCCCCn1c(=S)[nH]c2c([nH]c3ccc(OC)cc32)c1=O was read as hERG protect 2, PHOSPHO1 inh 4, KCNK9 inh inactive, KCNQ1 act inactive, KCNQ1 inh inactive and KCNK3 block inactive.
For Cc1ccc(NC(=O)CN2CCCC2c2cccs2)cc1S(=O)(=O)N1CCCCC1 (stereo unspecified) the results were KCNK3 block inactive.
For COc1ccc(S(=O)(=O)N2CCN(C/C=C/c3ccccc3)CC2)cc1NC(C)=O the results were hERG protect -6, PHOSPHO1 inh 52, KCNK9 inh inactive, KCNQ1 act inactive, KCNQ1 inh inactive and KCNK3 block inactive.
Screening Cc1ccc(C2=NS(=O)(=O)N(C)C(C(=O)NCc3ccc(F)cc3)=C2)cc1 returned hERG protect -11, PHOSPHO1 inh 18, KCNK9 inh inactive, KCNQ1 act inactive, KCNQ1 inh inactive and KCNK3 block inactive.
CCc1c(O)nc(SCC(=O)Nc2nc3ccccc3s2)n(C2CCCCC2)c1=O was read as hERG protect -7, PHOSPHO1 inh 27, KCNK9 inh inactive, KCNQ1 act inactive, KCNQ1 inh 7*, KCNK3 block inactive, KCNQ1 block val 0, CHO KCNQ1 ctr 0.59, KCNQ2 spec inactive and KCNQ1-KCNE1 inh inactive.
`Cc1cc(C)nc(N2CCC(C(=O)N3CCN(c4cc(Cl)ccc4C)CC3)CC2)n1` gave hERG protect -14, PHOSPHO1 inh 14, KCNK9 inh inactive, KCNQ1 act inactive, KCNQ1 inh 9*, KCNK3 block inactive, KCNQ1 block val 140*, CHO KCNQ1 ctr 0.46, KCNQ1 ephys val inactive, KCNQ2 spec 111%* and KCNQ1-KCNE1 inh 176%*.
For Cc1cc(C)cc(NC(=O)Cn2cc(C=O)c3ccccc32)c1 the results were hERG protect -1, PHOSPHO1 inh 4, KCNK9 inh inactive, KCNQ1 act inactive, KCNQ1 inh inactive and KCNK3 block inactive.
For Cc1ccc(-n2nnnc2SCC(=O)c2c(N)n(C3CC3)c(=O)[nH]c2=O)cc1C the results were KCNK3 block inactive.
Screening CCc1cccc(NC(=O)[C@@H]2CCCN2C2=NS(=O)(=O)c3ccccc32)c1 returned KCNK3 block inactive.
Screening CCn1c(=S)sc2c(=O)[nH]c(SCC(=O)Nc3cc(OC)ccc3OC)nc21 returned hERG protect -18, PHOSPHO1 inh 2, KCNK9 inh inactive, KCNQ1 act inactive, KCNQ1 inh 10*, KCNK3 block inactive, KCNQ1 block val 66*, CHO KCNQ1 ctr 0.45, KCNQ2 spec inactive and KCNQ1-KCNE1 inh 89%*.
CCOC(=O)c1ccc(N2CCN(c3ccccc3F)CC2)c(NC(=O)Nc2ccccc2)c1 was read as hERG protect -19, PHOSPHO1 inh -5, KCNK9 inh inactive, KCNQ1 act inactive, KCNQ1 inh 6*, KCNK3 block inactive, KCNQ1 block val 118*, CHO KCNQ1 ctr 0.36*, KCNQ2 spec 118%* and KCNQ1-KCNE1 inh 138%*.
COCCSc1ccccc1C(=O)Nc1cc([N+](=O)[O-])ccc1OC was read as hERG protect -21, PHOSPHO1 inh 13, KCNK9 inh inactive, KCNQ1 act inactive, KCNQ1 inh inactive and KCNK3 block inactive.
